Experimental data reported in ChEMBL document CHEMBL3352487, “Synthesis, antibacterial activity, and biological evaluation of formyl hydroxyamino derivatives as novel potent peptide deformylase inhibitors against drug-resistant bacteria” (Eur J Med Chem, 2014).
≈ marks a conversion by molar mass, not a printed value.

Assays:
Assay type in all cases: functional
[1] = tested on: Enterococcus faecalis; experiment: Antimicrobial activity against Enterococcus faecalis after 24 hrs by broth microdilution method
Summary of the method: (§1)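 Broth microdilution following NCCLS M7-A4; ATCC strains and clinical isolates from a provincial hospital.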

[2] = tested on: Streptococcus pneumoniae; experiment: Antimicrobial activity against penicillin-resistant Streptococcus pneumoniae after 24 hrs by broth microdilution method
Summary of the method: (§2)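 Broth microdilution following NCCLS M7-A4, using ATCC strains and clinical isolates from a provincial hospital.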

[3] = tested on: Moraxella catarrhalis; experiment: Antimicrobial activity against Moraxella catarrhalis after 24 hrs by broth microdilution method; summary of the method: as §1
[4] = tested on: Staphylococcus aureus; experiment: Antimicrobial activity against methicillin-susceptible Staphylococcus aureus after 24 hrs by broth microdilution method; summary of the method: as §1
[5] = tested on: Staphylococcus epidermidis; experiment: Antimicrobial activity against methicillin-resistant Staphylococcus epidermidis after 24 hrs by broth microdilution method; summary of the method: as §2
[6] = tested on: Staphylococcus aureus; experiment: Antimicrobial activity against methicillin-resistant Staphylococcus aureus after 24 hrs by broth microdilution method; summary of the method: as §2
[7] = tested on: Staphylococcus aureus; experiment: Antimicrobial activity against Staphylococcus aureus after 24 hrs by broth microdilution method; summary of the method: as §1
[8] = tested on: Staphylococcus epidermidis; experiment: Antimicrobial activity against methicillin-susceptible Staphylococcus epidermidis after 24 hrs by broth microdilution method; summary of the method: as §1
[9] = tested on: Escherichia coli; experiment: Antimicrobial activity against Escherichia coli isolate 2 after 24 hrs by broth microdilution method; conditions: isolate 2, 24 h; summary of the method: as §1
[10] = tested on: Staphylococcus epidermidis; experiment: Antimicrobial activity against Staphylococcus epidermidis after 24 hrs by broth microdilution method; summary of the method: as §1
[11] = tested on: Escherichia coli; experiment: Antimicrobial activity against Escherichia coli isolate 1 after 24 hrs by broth microdilution method; conditions: isolate 1, 24 h; summary of the method: as §1

Row | Structure (SMILES) | MIC [1] [µg/mL] | MIC [2] [µg/mL] | MIC [3] [µg/mL] | MIC [4] [µg/mL] | MIC [5] [µg/mL] | MIC [6] [µg/mL] | MIC [7] [µg/mL] | MIC [8] [µg/mL] | MIC [9] [µg/mL] | MIC [10] [µg/mL] | MIC [11] [µg/mL]
1 | CCCC[C@H](CN(O)C=O)C(=O)N1[C@H](C(=O)Nc2ccc(C)cn2)C[C@H]2CCCC[C@@H]21 | > 16 | 0.03 (≈ 0.0697 µM) | 0.03 (≈ 0.0697 µM) | 8 (≈ 18.6 µM) | 16 (≈ 37.2 µM) | 4 (≈ 9.29 µM) | 8 (≈ 18.6 µM) | 0.5 (≈ 1.16 µM) |  |  | 
2 | O=CN(O)C[C@@H](CC1CCCC1)C(=O)N1[C@H](C(=O)Nc2ccc(F)cn2)C[C@H]2CCCC[C@@H]21 | > 16 | 0.03 (≈ 0.0651 µM) | 0.03 (≈ 0.0651 µM) | 4 (≈ 8.69 µM) | 4 (≈ 8.69 µM) | 4 (≈ 8.69 µM) | 4 (≈ 8.69 µM) | 0.25 (≈ 0.543 µM) |  |  | 
3 | Cc1cnc(NC(=O)[C@@H]2C[C@H]3CCCC[C@@H]3N2C(=O)[C@H](CC2CCCC2)CN(O)C=O)s1 | > 16 | 0.03 (≈ 0.0648 µM) | 0.5 (≈ 1.08 µM) | 4 (≈ 8.65 µM) | 8 (≈ 17.3 µM) | 4 (≈ 8.65 µM) | 4 (≈ 8.65 µM) | 0.5 (≈ 1.08 µM) |  |  | 
4 | CCCC[C@H](CN(O)C=O)C(=O)N1CC=C[C@H]1C(=O)Nc1ccccc1Cl |  |  |  | 2 (≈ 5.08 µM) |  | 0.25 (≈ 0.635 µM) | 0.5 (≈ 1.27 µM) |  | 64 (≈ 162 µM) | 1 (≈ 2.54 µM) | > 64
5 | O=C(O)c1cn(C2CC2)c2cc(N3CCNCC3)c(F)cc2c1=O [CIPROFLOXACIN] |  |  |  | 0.5 (≈ 1.51 µM) |  | 1 (≈ 3.02 µM) | 0.5 (≈ 1.51 µM) |  | < 0.0312 | 0.25 (≈ 0.754 µM) | < 0.0312
6 | O=CN(O)C[C@@H](CC1CCCC1)C(=O)N1CC=C[C@H]1C(=O)N1CCOCC1 |  |  |  | 64 (≈ 169 µM) |  | 32 (≈ 84.3 µM) | 64 (≈ 169 µM) |  | > 64 | 64 (≈ 169 µM) | > 64
7 | C=C1C[C@@H](C(=O)Nc2ccc(F)c[n+]2[O-])N(C(=O)[C@H](CCCC)CN(O)C=O)C1 |  |  |  | 4 (≈ 9.79 µM) |  | 0.5 (≈ 1.22 µM) | 1 (≈ 2.45 µM) |  | > 64 | 1 (≈ 2.45 µM) | > 64
8 | CCCC[C@H](CN(O)C=O)C(=O)N1CC=C[C@H]1C(=O)Nc1cccc(Br)c1 |  |  |  | 1 (≈ 2.28 µM) |  | 0.125 (≈ 0.285 µM) | 8 (≈ 18.3 µM) |  | 16 (≈ 36.5 µM) | 1 (≈ 2.28 µM) | 64 (≈ 146 µM)
9 | Cc1cnc(NC(=O)[C@@H]2C[C@H](F)CN2C(=O)[C@H](CC2CCCC2)CN(O)C=O)s1 | > 16 | 0.03 (≈ 0.0703 µM) | 0.125 (≈ 0.293 µM) | 0.5 (≈ 1.17 µM) | 1 (≈ 2.34 µM) | 0.5 (≈ 1.17 µM) | 1 (≈ 2.34 µM) | 0.125 (≈ 0.293 µM) |  |  | 
10 | C=C1C[C@@H](C(=O)Nc2ccc(F)cc2)N(C(=O)[C@H](CCCC)CN(O)C=O)C1 |  |  |  | 2 (≈ 5.11 µM) |  | 0.25 (≈ 0.639 µM) | 0.5 (≈ 1.28 µM) |  | 64 (≈ 163 µM) | 0.5 (≈ 1.28 µM) | 64 (≈ 163 µM)
11 | CCCC[C@H](CN(O)C=O)C(=O)N1C[C@@H](C)C[C@H]1C(=O)Nc1ccc(F)c[n+]1[O-] | 4 (≈ 9.75 µM) | 0.03 (≈ 0.0731 µM) | 0.03 (≈ 0.0731 µM) | 0.25 (≈ 0.609 µM) | 0.5 (≈ 1.22 µM) | 0.25 (≈ 0.609 µM) | 0.25 (≈ 0.609 µM) | 0.0625 (≈ 0.152 µM) |  |  | 
12 | O=CN(O)C[C@@H](CC1CCCC1)C(=O)N1CC=C[C@H]1C(=O)Nc1ccc(F)cn1 |  |  |  | 0.5 (≈ 1.24 µM) |  | 0.125 (≈ 0.309 µM) | 0.25 (≈ 0.618 µM) |  | 16 (≈ 39.6 µM) | 0.125 (≈ 0.309 µM) | 32 (≈ 79.1 µM)
13 | CCCC[C@H](CN(O)C=O)C(=O)N1C[C@@H](F)C[C@H]1C(=O)Nc1ncc(C)s1 | > 16 | 0.06 (≈ 0.15 µM) | 0.25 (≈ 0.624 µM) | 8 (≈ 20 µM) | 8 (≈ 20 µM) | 8 (≈ 20 µM) | 8 (≈ 20 µM) | 4 (≈ 9.99 µM) |  |  | 
14 | CCCC[C@H](CN(O)C=O)C(=O)N1C[C@@H](F)C[C@H]1C(=O)Nc1ccc(F)c[n+]1[O-] | > 16 | 0.06 (≈ 0.145 µM) | 0.25 (≈ 0.603 µM) | 4 (≈ 9.65 µM) | 16 (≈ 38.6 µM) | 4 (≈ 9.65 µM) | 4 (≈ 9.65 µM) | 4 (≈ 9.65 µM) |  |  | 
15 | CCCC[C@H](CN(O)C=O)C(=O)N1[C@H](C(=O)Nc2ncc(C)s2)C[C@H]2CCCC[C@@H]21 | > 16 | 0.03 (≈ 0.0687 µM) | 0.03 (≈ 0.0687 µM) | 8 (≈ 18.3 µM) | 16 (≈ 36.6 µM) | 8 (≈ 18.3 µM) | 8 (≈ 18.3 µM) | 0.5 (≈ 1.15 µM) |  |  | 
16 | C[C@H](NC(=O)[C@@H]1C=CCN1C(=O)[C@H](CC1CCCC1)CN(O)C=O)c1ccccc1 |  |  |  | 16 (≈ 38.7 µM) |  | 4 (≈ 9.67 µM) | 4 (≈ 9.67 µM) |  | > 64 | 8 (≈ 19.3 µM) | > 64
17 | CC1(C)S[C@@H]2[C@H](NC(=O)Cc3ccccc3)C(=O)N2[C@H]1C(=O)O [PENICILLIN G] |  |  |  | 1 (≈ 2.99 µM) |  | 64 (≈ 191 µM) | 0.0625 (≈ 0.187 µM) |  | > 64 | 2 (≈ 5.98 µM) | > 64
18 | O=CN(O)C[C@@H](CC1CCCC1)C(=O)N1C[C@@H](F)C[C@H]1C(=O)Nc1ccc(F)c[n+]1[O-] | 8 (≈ 18.2 µM) | 0.03 (≈ 0.0681 µM) | 0.25 (≈ 0.568 µM) | 0.5 (≈ 1.14 µM) | 4 (≈ 9.08 µM) | 2 (≈ 4.54 µM) | 2 (≈ 4.54 µM) | 0.25 (≈ 0.568 µM) |  |  | 
